Compound activity from PubChem.
NR3A LBD binder: binders of NR3A ligand-binding domain, primary screen, biophysical, differential scanning fluorimetry, uHTS. Glutamate receptor ionotropic, NMDA 3A (GRIN3A) ligand-binding domain. NR3A LBD differential scanning fluorimetry, Tm shift; 0% = protein alone, 100% = glycine-bound protein. Tm shift relative to glycine control, % at 25 µM. 2.5% of 340,000 active. AID 1259313, 2017;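 active = melting temperature shift of at least 10% of the positive control shift, at one fixed dose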
T cruzi inh: inhibitors of intracellular T. cruzi growth, primary screen, luminescence, NIH3T3 host cells. T. cruzi beta-gal in NIH3T3, 90 h. inhibition, % (no concentration beside the values). 1.4% of 300,000 active;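 active = mean inhibition across valid replicates above about 55%, limit read from the data; inconclusive = mean below that limit but half or more replicates reach it; inactive = mean below it, under half of replicates reach it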;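 also: signal also drops with host cell toxicity which is not excluded here; 0% = plate median of DMSO wells and 100% = zero luminescence signal; higher percent means less beta-gal luminescence so fewer parasites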
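compound dosing = single 50 nL compound addition per well in DMSO | material = NIH/3T3 host cells with β-galactosidase reporter T. cruzi | input = 5,000 host fibroblasts per well | timing = ≥90 h infection period, 3 h prior cell attachment | read-out basis = percent inhibition of parasite-derived β-gal signal | detection = GalScreen β-gal luminescence, detergent lysis, 60 min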
CHOP inhibitor: inhibitors of CHOP promoter induction, primary screen, cell-based, unfolded protein response, luciferase reporter; CHO-K1 CHOP-promoter luciferase, tunicamycin-induced, 15-18 h; inhibition, % at 10 µM; 3.8% of 220,000 active;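 active = compounds that reduced the stress-induced luciferase reporter signal by more than about 70% of percent inhibition, limit read from the data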;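 also: 0% = tunicamycin plus vehicle and 100% = wells without tunicamycin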
PREPL inh: PREPL enzyme inhibitors, primary screen, biochemical, fluorescence polarization; recombinant PREPL, fluorescence polarization activity-based probe; inhibition, % at 5.96 µM; 0.68% of 320,000 active; AID 2751, 2010; in the data active = inhibition above about 43%;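 also: 0% = enzyme with DMSO and 100% = wells lacking enzyme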
Beta apoptosis: inhibitors of cytokine-induced beta cell apoptosis, primary screen, luminescence. 0.8% of 300,000 active. AID 435005, 2010. protection from apoptosis, % (no concentration beside the values). INS-1E cytokine-induced death, ATP luminescence, 48 h; percent of positive-control rescue, neutral wells zero;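 active = Every replicate reaches about 75%, or at least half do and their mean reaches it too, limit read from the data; inconclusive = At least half of replicates reach the limit but their mean does not; inactive = Under half of replicates reach the limit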;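 also: 0% = cytokine-treated negative control wells and 100% = positive control rescue; higher means more ATP so stronger rescue from cytokine killing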
CSC inhib: cancer stem cell viability inhibitors, primary screen, luminescence | cancer stem cell-like cells viability | inhibition, % at 7.5 µM | 1.1% of 300,000 active; in the data active = inhibition above about 75%; inconclusive = no clear call, values can overlap the other calls; tested in HMLE shEcad cells
Numbers without * were called inactive; ? = inconclusive; nt = no result shown. Rows were chosen to be rich in hits. Some 6.7% of all compounds tested hit in one or more screens of this group.

SMILES	NR3A LBD binder	T cruzi inh	CHOP inhibitor	PREPL inh	Beta apoptosis	CSC inhib
COc1ccc(OC)c(NC(=O)C(C)OC(=O)c2cc3ccccc3[nH]2)c1 (configuration not stated)	-11	nt	nt	nt	nt	nt
CC(C)(C)c1cc(NCCCn2ccnc2)n2ncc(-c3ccccc3)c2n1	-4	43	-22	16	114*	59
CC(C)(C)c1ccc(-n2nc(C#N)c(Cl)cc2=O)cc1	3	66*	108*	nt	nt	nt
Cc1cccc(C(=O)NCC(=O)NNC(=O)c2ccccc2O)c1	14*	-2	nt	1	-5	0
CCn1cc(C(=O)NCCc2ccc(Cl)cc2)c(=O)c2cc(S(=O)(=O)N(C)C)ccc21	22*	-2	nt	nt	nt	nt
COc1ccc(CN(C(=O)CSc2nnc(-c3ccccc3C)o2)c2ccc(F)cc2)cc1	-1	16	4	-11	-7	9
Clc1ccc(-c2cnc(Oc3ccccc3)nc2)cc1	-3	4	-6	1	-4	-12
COCC(C)n1c(C)cc(C(=O)COC(=O)CN=C2NS(=O)(=O)c3ccccc32)c1C (configuration not stated)	10*	-4	-23	21	5	2
CCCNC(=O)C(=O)N/N=C/c1ccc(OCc2ccccc2)cc1	0	-4	14	-1	-7	-5
O=C(Nc1cccnc1)c1cc2cc(Br)ccc2o1	-6	-11	nt	-12	-5	4
CC(=O)NCCC(=O)Nc1nc(-c2ccc3ccccc3c2)cs1	1	60*	nt	nt	nt	nt
O=C(CN1CCC(n2nnc3cc(C(F)(F)F)ccc32)CC1)Nc1ccc2c(c1)OCCO2	-1	12	43	17	-2	-11
O=C1/C(=C/c2cccnc2)Cc2ccc(Cl)cc21	2	-21	nt	-49	-3	-1
Cc1cc(OC(C)C(=O)NCC2CCC(C(=O)O)CC2)c2c(C)cc(=O)oc2c1 (configuration not stated)	-3	-4	nt	-5	3	-11
CN(C)c1cccc(N(C)C)c1CNC(=O)NC(=O)c1c(F)cccc1F	-1	18	nt	3	4	38
O=C(Nc1cccc([N+](=O)[O-])c1)c1ccc2ccccc2c1O	26*	4	58	11	-5	-1
Cc1ccc(-n2c(SCC(=O)N/N=C/c3c(C)nn(-c4ccccc4)c3C)nc3ccccc3c2=O)cc1	0	36	-29	7	22	?
Cc1ccc2nc(NC(=O)c3ccc(S(=O)(=O)N4CCCc5ccccc54)cc3)sc2c1	7	13	76*	-1	4	10
CC[n+]1c(C=C2C=C(C)OC(C)=C2)sc2ccccc21	-3	73*	23	nt	nt	nt
CC(C)CCn1c(Oc2ccc(Cl)cc2)nc2c1c(=O)n(C)c(=O)n2C	-2	37	76*	10	-16	-10
COc1ccc(Oc2nc(-c3ccncc3)nc3ccccc23)cc1	-3	48	9	10	-6	40
CCOC(=O)N1CCN(C(=O)c2oc3ccc(S(=O)(=O)N4CCCCCC4)cc3c2C)CC1	0	65*	28	-1	8	-4
N=C1/C(=C\c2ccc(OC(=O)c3ccc(F)cc3)cc2)C(=O)N=C2SC(N3CCCC3)=NN12	-14	-8	nt	33	-3	-4
Cc1cccc(/C=N/NC(=O)c2ccc(Br)cc2)c1	-18	-19	-4	0	5	5
COc1cc(OC)cc(-c2oc(=O)c3cc(OC)c(OC)cc3c2/C=C/c2ccc(F)cc2)c1	1	nt	nt	18	15	-1
SMILES	NR3A LBD binder	T cruzi inh	CHOP inhibitor	PREPL inh	Beta apoptosis	CSC inhib
O=C(CSc1nnc(-c2c[nH]c3ccccc23)o1)N(Cc1ccccc1)c1ccc(F)cc1	9	55*	71*	-12	16	26
O=C(c1ccc(O)cc1)c1ccc(Cl)cc1	-1	-18	83*	14	-1	3
Cc1cc(C)c2cc(CN(Cc3ccc4c(c3)OCO4)Cc3nnnn3Cc3ccco3)c(=O)[nH]c2c1	-1	42	71*	-31	-3	-11
C/C(=N/Nc1ccnc2cc(Cl)ccc12)c1ccc(O)cc1	14*	32	nt	40	0	34
CC(C)(C)c1ccc(C(=O)NCC(=O)OCC(=O)Nc2nc(-c3ccc(F)cc3)cs2)cc1	10*	-10	73*	-28	-1	-7
O=C(O)c1cccc(Nc2nc(-c3ccc([N+](=O)[O-])cc3)nc3ccccc23)c1	0	-4	nt	nt	-1	12
CCN(CC)c1ccc(/C=N/NC(=O)CNC(=O)C2COc3ccccc3O2)c(O)c1 (configuration not stated)	-6	63*	nt	17	99*	4
N#C/C(=C/c1ccc(-c2cccc([N+](=O)[O-])c2)o1)C(=O)Nc1nc(-c2cccs2)cs1	23*	nt	nt	nt	nt	nt
O=C(/C=C/c1ccc(Cl)cc1Cl)OCC(=O)N1CCCC1	1	nt	nt	10	0	-10
COc1ccc(CCNC(=O)CSc2ccc(-c3cccs3)nn2)cc1	29*	-13	4	-31	-5	2
Cc1ccc(NC(=O)c2ccc([N+](=O)[O-])s2)cc1S(=O)(=O)N1CCOCC1	-7	nt	nt	16	-8	25
CCN(C(=S)NC(=O)c1ccccc1Br)C1CCCCC1	-3	-23	-12	8	1	2
O=C(Nc1ccc(N2CCOCC2)cc1)c1cnsn1	-1	2	78*	nt	nt	nt
CCOC(=O)c1c(NC(=O)C2C3CCC(O3)C2C(=O)O)sc2c1CCC(CC)C2 (configuration not stated)	0	3	-12	11	-3	13
CC(C)(C)c1csc(N(CCC#N)CCC#N)n1	14*	8	7	7	-7	-3
Fc1cccc(NCCc2c[nH]c3ccccc23)n1	15*	-5	nt	-4	2	10
O=C(Cc1ccc(F)cc1)NCCS(=O)(=O)N1CCN(c2cccc(Cl)c2)CC1	-1	-9	nt	-24	2	-7
Cc1cc(C)nc(Nc2n[nH]c(-c3ccc(C(C)(C)C)cc3)n2)n1	-6	30	77*	8	12	-6
O=C(Cc1sc(-c2ccccc2Cl)nc1-c1ccccc1)Nc1ccccc1	-1	-3	60	-8	5	3
CCCCOCCCNC(=O)Cc1cccs1	11*	-12	-3	-1	5	-3
O=C(NCC(F)(F)F)c1ccc(S(=O)(=O)N2CCN(C(=O)C3CCCO3)CC2)cc1 (configuration not stated)	-3	nt	nt	1	-3	nt
